Results published in paper PMC8598261 (European Journal of Medicinal Chemistry, 2021).

How the values were obtained:
[1] = target: T1, caspase-1 (Homo sapiens, UniProt P29466); assay: Caspase-1 inhibition assay, cleavage of fluorogenic substrate YVAD-AFC; type: biochemical; conditions: for remaining activity at 100 µM: read-out: Enzyme activity (% at 100 μM)
T1 sequence (P29466 120-297 limits assumed): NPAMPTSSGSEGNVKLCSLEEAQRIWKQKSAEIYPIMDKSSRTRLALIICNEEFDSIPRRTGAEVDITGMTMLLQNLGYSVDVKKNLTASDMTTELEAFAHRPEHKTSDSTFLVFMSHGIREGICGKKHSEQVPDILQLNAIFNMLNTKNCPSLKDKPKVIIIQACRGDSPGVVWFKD
T1 sequence (P29466 317-404 limits assumed): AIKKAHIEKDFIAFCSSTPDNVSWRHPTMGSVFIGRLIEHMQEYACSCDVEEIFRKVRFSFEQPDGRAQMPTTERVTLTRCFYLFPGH
Method in brief: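 Fluorogenic caspase-1 assay: cleavage of YVAD-AFC releases free AFC, followed as a time course of fluorescence increase (Ex/Em 400/505 nm) and compared with an untreated control. Test compounds were run as 10-dose, 3-fold serial dilutions starting at 100 μM or 10 μM to give IC50. Residual activity at 100 μM is reported as % enzyme activity.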

[2] = test system: U937 cells; assay: U937 cell growth inhibition / cell viability by MTT assay; type: cell-based, human; conditions: lowest concentrations (range 1 nM to 100 μM), 48 h
Method in brief: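 Human U937 cells were grown in RPMI 1640 with 10% FBS, penicillin and streptomycin at 37 °C in 5% CO2. They were seeded at 10000 cells/well and exposed to test compound at 1 nM–100 μM for 48 h, with matched DMSO-only controls. MTT (0.1 mg/well) was added for 4 h at 37 °C, then cells were lysed and A595 read. Viability is % of control (100%), mean of three independent experiments.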

IC50 [1] [µM]	remaining activity at 100 µM [1] [%]	Structure (SMILES)	cytotoxic effect [2]
–	> 96.7	CC(NCC(O)CC(=O)O)c1nnnn1CCCC(=O)N1CCc2ccccc2C1 (centres unmarked) [5aa, Sodium 4-((1-(1-(4-(3,4-dihydroisoquinolin-2(1H)-yl)-4-oxobutyl)-1H-tetrazol-5-yl)ethyl)amino)-3-hydrxybutanoate]	–
–	> 96.7	CC(NCC(O)CC(=O)O)c1nnnn1CCCC(=O)NCc1ccccc1 (centres unmarked) [5ba, Sodium 4-((1-(1-(4-(benzylamino)-4-oxobutyl)-1H-tetrazol-5-yl)ethyl)amino)-3-hydroxybutanoate]	–
–	> 96.7	CC(C)C(NCC(O)CC(=O)O)c1nnnn1CCCC(=O)NCc1ccccc1 (centres unmarked) [5bb, Sodium 4-((1-(1-(4-(benzylamino)-4-oxobutyl)-1H-tetrazol-5-yl)-2-methylpropyl)amino)-3-hydroxybutanoate]	–
–	> 96.7	O=C(O)CC(O)CNC(c1ccccc1)c1nnnn1CCCC(=O)NCc1ccccc1 (centres unmarked) [5be, Sodium 4-(((1-(4-(benzylamino)-4-oxobutyl)-1H-tetrazol-5-yl)(phenyl)methyl)amino)-3-hydroxybutanoate]	–
–	> 96.7	O=C(O)CC(O)CNC(c1cccs1)c1nnnn1CCCC(=O)NCc1ccccc1 (centres unmarked) [5bf, Sodium 4-(((1-(4-(benzylamino)-4-oxobutyl)-1H-tetrazol-5-yl)(thiophen-2-yl)methyl)amino)-3-hydroxybutanoate]	–
–	> 96.7	COc1cc2c(cc1OC)CN(C(=O)CCCn1nnnc1C(NCC(O)CC(=O)O)C(C)C)CC2 (centres unmarked) [5ca, Sodium 4-((1-(1-(4-(6,7-dimethoxy-3,4-dihydroisoquinolin-2(1H)-yl)-4-oxobutyl)-1H-tetrazol-5-yl)-2-methylpropyl)amino)-3-hydroxybutanoate]	–
–	> 96.7	COc1cc2c(cc1OC)CN(C(=O)CCCn1nnnc1C(NCC(O)CC(=O)O)c1cccs1)CC2 (centres unmarked) [5ce, Sodium 4-(((1-(4-(6,7-dimethoxy-3,4-dihydroisoquinolin-2(1H)-yl)-4-oxobutyl)-1H-tetrazol-5-yl)(thiophen-2-yl)methyl)amino)-3-hydroxybutanoate]	–

Further lines, the molecule ahead of its results:

Structure (SMILES)	IC50 [1] [µM]	remaining activity at 100 µM [1] [%]	cytotoxic effect [2]
O=C(O)C[C@@H](O)CNC(c1ccccc1)c1nnnn1CCCC(=O)N1CCc2ccccc2C1 (mixture of isomers) [(3R)5 ag, Sodium (3R)-4-(((1-(4-(3,4-dihydroisoquinolin-2(1H)-yl)-4-oxobutyl)-1H-tetrazol-5-yl)(phenyl)methyl)amino)-3-hydroxybutanoate]	53.5	40.5	–
CC(C)(C)CC(NC[C@H](O)CC(=O)O)c1nnnn1CCCC(=O)N1CCc2ccccc2C1 (mixture of isomers) [(3R)5ae, Sodium (3R)-4-((1-(1-(4-(3,4-dihydroisoquinolin-2(1H)-yl)-4-oxobutyl)-1H-tetrazol-5-yl)-3,3-dimethylbutyl)amino)-3-hydroxybutanoate]	12.2	9.71	–
O=C(O)C[C@@H](O)CNC(c1cccs1)c1nnnn1CCCC(=O)N1CCc2ccccc2C1 (mixture of isomers) [(3R)5ah, Sodium (3R)-4-(((1-(4-(3,4-dihydroisoquinolin-2(1H)-yl)-4-oxobutyl)-1H-tetrazol-5-yl)(thiophen-2-yl)methyl)amino)-3-hydroxybutanoate]	32.6	29	–
O=C(O)C[C@@H](O)CNC(c1cccs1)c1nnnn1CCCC(=O)NCc1ccccc1 (mixture of isomers) [(3R)5bf, Sodium (3R)-4-(((1-(4-(benzylamino)-4-oxobutyl)-1H-tetrazol-5-yl)(thiophen-2-yl)methyl)amino)-3-hydroxybutanoate]	77.8	49.6	–
CC(C)(C)CC(c1nnnn1CCCC(=O)N1CCc2ccccc2C1)N(Cc1ccccc1)C[C@H](O)CC(=O)O (mixture of isomers) [(3R)16ac, Sodium (3R)-4-((1-(1-(4-(3,4-dihydroisoquinolin-2(1H)-yl)-4-oxobutyl)-1H-tetrazol-5-yl)-3,3-dimethylbutyl)(benzyl)amino)-3-hydroxybutanoate]	15	4.45	–
O=C(O)C[C@H](O)CNC(c1ccccc1)c1nnnn1CCCC(=O)N1CCc2ccccc2C1 (mixture of isomers) [(3S)5 ag, Sodium (3S)-4-(((1-(4-(3,4-dihydroisoquinolin-2(1H)-yl)-4-oxobutyl)-1H-tetrazol-5-yl)(phenyl)methyl)amino)-3-hydroxybutanoate]	68	48.6	–
O=C(O)C[C@H](O)CNC(c1cccs1)c1nnnn1CCCC(=O)N1CCc2ccccc2C1 (mixture of isomers) [(3S)5ah, Sodium (3S)-4-(((1-(4-(3,4-dihydroisoquinolin-2(1H)-yl)-4-oxobutyl)-1H-tetrazol-5-yl)(thiophen-2-yl)methyl)amino)-3-hydroxybutanoate]	51.4	37.2	–
CC(C)(C)CC(NCC(O)CC(=O)[O-])c1nnnn1CCCC(=O)N1CCc2ccccc2C1.[Na+] (centres unmarked) [5ae, Sodium-4-((1-(1-(4-(3,4-dihydroisoquinolin-2(1H)-yl)-4-oxobutyl)-1H-tetrazol-5-yl)-3,3-dimethylbutyl)amino)-3-hydroxybutanoate]	–	–	low or is not significant
CC(C)CC(c1nnnn1CCCC(=O)N1CCc2ccccc2C1)N(Cc1ccccc1)CC(O)CC(=O)[O-].[Na+] (centres unmarked) [16aa, Sodium 4-(benzyl(1-(1-(4-(3,4-dihydroisoquinolin-2(1H)-yl)-4-oxobutyl)-1H-tetrazol-5-yl)-3-methylbutyl)amino)-3-hydroxybutanoate]	–	–	low or is not significant
